Our source for the Activity, inhibition and Ki values is ChEMBL document CHEMBL1145497, “A novel Giardia lamblia nitroreductase, GlNR1, interacts with nitazoxanide and other thiazolides” (Antimicrob Agents Chemother, 2007).

For test [1], the system named is Giardia intestinalis. As to the kind of experiment: Growth inhibition of Giardia lamblia. The class given is functional, organism-based. The settings on record: Giardia duodenalis.
Another test concerns Giardia duodenalis. Description: Inhibition of Giardia lamblia recombinant nitroreductase 1 (EAA43030.1) expressed in Escherichia coli at 5 uM. An outline of the steps:
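Six-His-tagged recombinant enzyme expressed in E. coli (1 mM IPTG, 3.5 h) and Ni-column purified. Photometric NADH-oxidation assay in 50 mM Tris-Cl pH 7.0 with 25 μM dinitrotoluene substrate, 0.15 mM NADH final, and inhibitors at 5 μM against a DMSO control. After 5 min preincubation, A340 was read over 0–20 min. Activity came from the linear slope as μkat/g protein; triplicate, mean ± SE.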

In test [2] the test system is Giardia intestinalis. Description: Reduction of GDH expression level in Giardia lamblia trophozoites at 25 uM after 3 hrs by RT-PCR assay. It is filed as functional, organism-based. The note with it: Giardia duodenalis. Put shortly: (§1)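 G. lamblia WB clone C6 trophozoites grown anaerobically in modified TYI-S-33 to near confluence, exposed to compound at 25 μM (DMSO control) for 3 h, then harvested. RNA extracted with DNase I digestion; transcript levels of GlNR1, GlGDH1 and GlACT1 quantified by real-time RT-PCR.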

Test [3] can be described thus: Inhibition of Giardia lamblia recombinant nitroreductase 1 (EAA43030.1) expressed in Escherichia coli. Also on record: species or system Giardia duodenalis. Put shortly: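 His6-tagged recombinant GlNR1 from IPTG-induced E. coli, Ni-column purified. Photometric NADH oxidation assay in 50 mM Tris-Cl pH 7.0 with dinitrotoluene substrate, 0.15 mM NADH final, 5 min preincubation, A340 read over 0–20 min.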

Test [4] deals with Giardia intestinalis. Description: Reduction of nitroreductase 1 expression level in Giardia lamblia trophozoites at 25 uM after 3 hrs by RT-PCR assay. The class given is functional, organism-based. The settings on record: Giardia duodenalis. Put shortly:
as §1

Test [5] concerns Giardia intestinalis. Description: Reduction of ACT1 expression level in Giardia lamblia trophozoites at 25 uM after 3 hrs by RT-PCR assay. It is filed as functional, organism-based. The settings on record: Giardia duodenalis. An outline of the steps: as §1

Active and inactive are the calls of the source. The calls are words filed in the database; no cut-off is given here. Some results are limits rather than exact numbers.

With `CC(=O)Oc1c(C)cccc1C(=O)Nc1ncc([N+](=O)[O-])s1`, in the test with Giardia intestinalis [1], the outcome was Active. Further, the inhibition in the test with Giardia duodenalis is over 75%.

For the compound `O=C(Nc1ncc([N+](=O)[O-])s1)c1ccccc1O`, the outcome in the test on Giardia intestinalis [1] was Active. Further, the inhibition in the test on Giardia duodenalis is over 75%.

For the compound `CC(=O)Oc1ccccc1C(=O)Nc1ncc([N+](=O)[O-])s1` [NITAZOXANIDE], the result with Giardia intestinalis [1], with Giardia intestinalis [2], in the test with Giardia intestinalis [4] and in the test with Giardia intestinalis [5] was Active. Moreover, the inhibition with Giardia duodenalis is over 75%. Besides, the Ki in test [3] was determined as 0.3 µM.

Take `Cc1ncc([N+](=O)[O-])n1CCO`: the outcome with Giardia duodenalis was inactive.

For the compound `COc1cccc(C(=O)Nc2ncc([N+](=O)[O-])s2)c1O`, the result with Giardia intestinalis [1] was Active. Moreover, the inhibition in the test with Giardia duodenalis was over 75%.

A word on the inhibition: it is how much of the control response was suppressed. One may read the Ki as a dissociation constant, usually derived from enzyme kinetics or from competition with a known ligand.
